Here are results for 10 compounds from ChEMBL document CHEMBL3297677, “A new 9-alkyladenine-cyclic methylglyoxal diadduct activates wt- and F508del-cystic fibrosis transmembrane conductance regulator (CFTR) in vitro and in vivo” (Eur J Med Chem, 2014).

The source made the active and inactive calls. No cut-off for these calls is given here.

What is called EC50 is the midpoint of the concentration-response curve.

In data set [1] the target is T1, Cystic fibrosis transmembrane conductance regulator (Homo sapiens, UniProt P13569). Description: Activation of wild-type CFTR (unknown origin) expressed in forskolin-stimulated CHO cells assessed as increase in iodide efflux at 100 uM by gamma counting. The class given is cell-based. The gist of the method: (§1)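 Iodide efflux with a robotic system. Cells were loaded at 37 °C for 30 min in Krebs' solution with 1 mM KI and Na¹²⁵I so the label reached equilibrium. The first three aliquots (t0–t2) in cold Krebs' buffer gave the baseline, and compound medium was used for t3–t8. Residual radioactivity was extracted with 0.1 M NaOH/0.1% SDS and gamma-counted. Relative rate = k_peak − k_basal (min⁻¹), expressed as % of maximal activation. EC50 came from nonlinear regression.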
Target sequence in this assay (P13569 whole entry, looked up): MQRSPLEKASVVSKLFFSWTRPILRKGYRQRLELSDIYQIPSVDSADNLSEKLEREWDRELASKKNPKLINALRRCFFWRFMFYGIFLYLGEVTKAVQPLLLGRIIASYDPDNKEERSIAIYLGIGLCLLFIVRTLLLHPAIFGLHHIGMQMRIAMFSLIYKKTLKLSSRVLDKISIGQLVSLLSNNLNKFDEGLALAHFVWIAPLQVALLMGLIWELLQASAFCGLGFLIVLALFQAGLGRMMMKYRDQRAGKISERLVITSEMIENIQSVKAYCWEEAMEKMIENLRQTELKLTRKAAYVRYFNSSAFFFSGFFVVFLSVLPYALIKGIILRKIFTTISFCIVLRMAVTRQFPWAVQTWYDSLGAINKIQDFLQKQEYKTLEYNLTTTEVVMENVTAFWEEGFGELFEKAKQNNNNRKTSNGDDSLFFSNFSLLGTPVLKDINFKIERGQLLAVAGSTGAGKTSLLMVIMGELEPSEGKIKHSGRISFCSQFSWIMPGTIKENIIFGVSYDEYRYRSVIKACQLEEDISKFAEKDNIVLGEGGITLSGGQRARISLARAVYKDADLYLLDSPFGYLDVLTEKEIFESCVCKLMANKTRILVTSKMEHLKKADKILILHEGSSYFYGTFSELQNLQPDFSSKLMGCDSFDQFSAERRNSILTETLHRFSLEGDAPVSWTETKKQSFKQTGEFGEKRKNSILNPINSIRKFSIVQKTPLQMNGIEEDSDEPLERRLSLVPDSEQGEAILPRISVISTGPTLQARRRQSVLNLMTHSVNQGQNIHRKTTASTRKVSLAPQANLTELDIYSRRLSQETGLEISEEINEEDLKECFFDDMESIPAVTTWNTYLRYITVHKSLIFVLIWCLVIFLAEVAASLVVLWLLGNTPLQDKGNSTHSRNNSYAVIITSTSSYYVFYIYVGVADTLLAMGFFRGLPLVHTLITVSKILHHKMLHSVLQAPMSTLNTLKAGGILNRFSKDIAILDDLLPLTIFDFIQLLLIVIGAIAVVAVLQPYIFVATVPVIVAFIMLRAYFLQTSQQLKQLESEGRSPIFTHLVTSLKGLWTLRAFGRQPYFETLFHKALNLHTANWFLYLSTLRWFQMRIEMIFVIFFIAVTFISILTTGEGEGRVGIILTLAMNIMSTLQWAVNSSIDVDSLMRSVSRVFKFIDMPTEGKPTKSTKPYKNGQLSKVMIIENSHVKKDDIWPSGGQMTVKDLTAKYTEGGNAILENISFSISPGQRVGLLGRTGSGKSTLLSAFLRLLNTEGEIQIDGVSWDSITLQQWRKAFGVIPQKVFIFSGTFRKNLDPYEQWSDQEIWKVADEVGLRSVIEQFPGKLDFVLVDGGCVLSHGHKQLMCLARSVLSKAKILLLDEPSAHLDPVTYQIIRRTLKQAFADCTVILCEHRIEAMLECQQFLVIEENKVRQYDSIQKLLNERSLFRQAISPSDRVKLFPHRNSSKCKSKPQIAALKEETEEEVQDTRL

For data set [2], the target named is T1, Cystic fibrosis transmembrane conductance regulator. The data set is described as follows: Activation of wild-type CFTR (unknown origin) expressed in forskolin-stimulated CHO cells assessed as increase in iodide efflux by gamma counting. The class given is cell-based. An outline of the steps:
as §1
Target sequence in this assay (P13569 whole entry): as the sequence (P13569 whole entry, looked up) above

Data set [3] has the same target. The data set is described as follows: Activation of CFTR in forskolin-stimulated human MM39 cells by DiSBAC2(3) dye based fluorescence analysis. In kind it is cell-based. The gist of the method: (§2)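 Human tracheal gland MM39 cells were imaged cell by cell with the potential-sensitive oxonol probe DiSBAC2(3) (ex 535 nm, em 560 nm). Signal is Fx = (Ft − F0)/F0 × 100 relative to the time of stimulus addition. Histograms show the stable fluorescence variation, as mean ± SEM. The CFTR inhibitor CFTRinh-172 was used at 1 µM. Runs were done with or without forskolin.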
Target sequence in this assay (P13569 whole entry, looked up): as above

Data set [4] has the same target. The data set is described as follows: Activation of CFTR in human MM39 cells by DiSBAC2(3) dye based fluorescence analysis in presence of 1 uM CFTRinh-172. The class given is cell-based. An outline of the steps:
as §2
Target sequence in this assay (P13569 whole entry, looked up): as above

Data set [5] deals with Rattus norvegicus. Description: Potentiation of isprenaline-induced salivary secretion in male Wistar rat assessed as net weight of saliva secreted at 30 uM, sc followed by treatment with 1 mM cholinergic inhibitor atropine. In kind it is functional, organism-based. An outline of the steps:
(§3)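 Male Wistar rats (250–300 g) were held supine. Basal secretion was blocked with atropine (1 mM). Saline containing 1 mM atropine plus compound (30 µM), isoprenaline (10 µM) or both was then injected subcutaneously into the cheek. Saliva was collected on paper pieces changed every 4 min and weighed. Secretion rate = saliva weight / collection time (min) / body weight (g).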

Data set [6] addresses T1, Cystic fibrosis transmembrane conductance regulator. The data set is described as follows: Activation of CFTR in forskolin-stimulated human MM39 cells by DiSBAC2(3) dye based fluorescence analysis in presence of 1 uM CFTRinh-172. In kind it is cell-based. The gist of the method:
as §2
Target sequence in this assay (P13569 whole entry, looked up): as above

The test system of data set [7] is CHO. Description: Cytotoxicity against wild-type CFTR transfected CHO cells upto 300 uM after 24 hrs by MTT assay. In kind it is cell-based, Cricetulus griseus. Particulars: chinese hamster. The gist of the method: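 Wt-CFTR CHO cells were exposed for 24 h, and viability was read by MTT reduction to formazan. Controls were untreated cells and cells deprived of medium for 24 h.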

Data set [8] concerns Rattus norvegicus. The data set is described as follows: Effect on salivary secretion in male Wistar rat assessed as net weight of saliva secreted at 30 uM, sc followed by treatment with 1 mM cholinergic inhibitor atropine. In kind it is functional, organism-based. An outline of the steps: as §3
Data set [9] addresses Cystic fibrosis transmembrane conductance regulator (Homo sapiens, UniProt P13569, F508DEL). The data set is described as follows: (§4) Activation of CFTR F508 deletion mutant in forskolin-stimulated and miglustat-corrected human […] cells assessed as increase in iodide efflux by gamma counting. The class given is cell-based. An outline of the steps:
as §1

Data set [10] deals with Cystic fibrosis transmembrane conductance regulator (Homo sapiens), P13569 [F508del]. The description is as §4. In kind it is cell-based. An outline of the steps: as §1
Data set [11] concerns the target T1, Cystic fibrosis transmembrane conductance regulator. Description: Activation of CFTR in human MM39 cells by DiSBAC2(3) dye based fluorescence analysis. The class given is cell-based. The gist of the method:
as §2
Target sequence in this assay (P13569 whole entry, looked up): as above

Chain of Cystic fibrosis transmembrane conductance regulator (Homo sapiens, UniProt P13569, F508DEL) (P13569 as listed by the source): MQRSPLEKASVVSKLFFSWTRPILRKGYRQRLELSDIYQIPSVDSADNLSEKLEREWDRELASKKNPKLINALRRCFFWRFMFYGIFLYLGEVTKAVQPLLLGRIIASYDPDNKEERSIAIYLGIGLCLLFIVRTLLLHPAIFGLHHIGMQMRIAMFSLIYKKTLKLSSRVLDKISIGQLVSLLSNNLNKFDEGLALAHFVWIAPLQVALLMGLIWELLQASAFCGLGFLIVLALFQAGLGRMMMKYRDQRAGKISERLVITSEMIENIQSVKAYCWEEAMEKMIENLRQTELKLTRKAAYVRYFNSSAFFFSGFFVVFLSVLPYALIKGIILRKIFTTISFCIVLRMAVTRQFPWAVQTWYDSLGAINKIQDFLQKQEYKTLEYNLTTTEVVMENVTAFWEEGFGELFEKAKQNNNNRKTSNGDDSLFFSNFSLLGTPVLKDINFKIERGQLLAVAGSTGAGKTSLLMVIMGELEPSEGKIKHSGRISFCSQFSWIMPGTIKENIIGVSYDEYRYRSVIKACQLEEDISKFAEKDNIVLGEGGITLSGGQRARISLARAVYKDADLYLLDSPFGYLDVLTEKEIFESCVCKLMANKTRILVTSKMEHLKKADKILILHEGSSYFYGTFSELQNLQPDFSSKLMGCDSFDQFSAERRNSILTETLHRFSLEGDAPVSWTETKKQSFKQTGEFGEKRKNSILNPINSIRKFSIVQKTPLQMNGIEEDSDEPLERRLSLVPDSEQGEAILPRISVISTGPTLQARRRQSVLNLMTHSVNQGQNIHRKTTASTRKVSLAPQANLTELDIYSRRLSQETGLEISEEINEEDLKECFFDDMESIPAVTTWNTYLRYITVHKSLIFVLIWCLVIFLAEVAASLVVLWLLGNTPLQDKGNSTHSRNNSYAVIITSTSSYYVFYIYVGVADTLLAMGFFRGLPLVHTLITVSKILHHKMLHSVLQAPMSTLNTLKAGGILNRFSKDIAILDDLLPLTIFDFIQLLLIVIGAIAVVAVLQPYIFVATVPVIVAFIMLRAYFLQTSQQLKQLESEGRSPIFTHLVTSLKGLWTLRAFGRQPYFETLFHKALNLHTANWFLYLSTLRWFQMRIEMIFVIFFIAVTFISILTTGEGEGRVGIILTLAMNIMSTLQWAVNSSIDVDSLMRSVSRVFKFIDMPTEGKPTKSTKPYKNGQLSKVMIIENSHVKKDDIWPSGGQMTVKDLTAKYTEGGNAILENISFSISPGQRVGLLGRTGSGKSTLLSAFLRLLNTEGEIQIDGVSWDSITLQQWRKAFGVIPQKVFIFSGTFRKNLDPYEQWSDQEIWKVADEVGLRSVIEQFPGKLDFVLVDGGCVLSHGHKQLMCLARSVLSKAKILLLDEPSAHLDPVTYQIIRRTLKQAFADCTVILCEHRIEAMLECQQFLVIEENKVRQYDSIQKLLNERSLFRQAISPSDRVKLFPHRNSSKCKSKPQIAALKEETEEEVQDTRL
Chain of Cystic fibrosis transmembrane conductance regulator (Homo sapiens), P13569 [F508del] (P13569 as listed by the source): as above

Turning to `CC(C)n1cnc2c1N=CN1C2=N[C@](C)(C(=O)O)[C@@H](O)[C@@]1(C)O`, in data set [1], the outcome was inactive.
The same measure, in the same setting: the entry for `Cn1cnc2c1N=CN1C2=N[C@](C)(C(=O)O)[C@@H](O)[C@@]1(C)O` is “inactive”.
Take `C=CCn1cnc2c1N=CN1C2=N[C@](C)(C(=O)O)[C@H](O)[C@]1(C)O`: in data set [2], the EC50 was found to be 2.1 µM.
Take `C=CCn1cnc2c1N=CN1C2=N[C@](C)(C(=O)O)[C@@H](O)[C@@]1(C)O`: the result in data set [3], in data set [5], in data set [1] and in data set [11] was Active. Further, the result in data set [4], in [6] and in [8] was inactive. The Activity result was “Non-toxic” in data set [7] and “Dose-dependent effect” in data set [10]. Further, the EC50 in [9] stood at 104 µM; in data set [2] it was 7.5 µM.
On to `CCCCn1cnc2c1N=CN1C2=N[C@](C)(C(=O)O)[C@@H](O)[C@@]1(C)O`, for which the outcome in data set [1] was inactive.
On the same count and under the same terms, with `C#CCn1cnc2c1N=CN1C2=N[C@](C)(C(=O)O)[C@@H](O)[C@@]1(C)O` the entry was “inactive”.
Regarding `C[C@]1(C(=O)O)N=C2c3ncn(CCCc4ccccc4)c3N=CN2[C@](C)(O)[C@@H]1O`, the outcome in data set [1] was inactive.
Regarding `CCn1cnc2c1N=CN1C2=N[C@](C)(C(=O)O)[C@@H](O)[C@@]1(C)O`, in data set [1], the outcome was inactive.
Same read-out and setting: the entry for `C[C@]1(C(=O)O)N=C2c3ncn(Cc4ccccc4)c3N=CN2[C@](C)(O)[C@@H]1O` is “inactive”; for `C[C@]1(C(=O)O)N=C2c3ncn(CCCO)c3N=CN2[C@](C)(O)[C@@H]1O` it is “inactive”.
